Each block holds one compound with its values, some of them ahead of it.
What was measured:
Hv1 WT [1] = target: T1, Hv1 WT (Homo sapiens, UniProt Q96D96); format: cell-based; conditions: for inhibition kinetics: fast and slow components: RDT = 0.2
T1 sequence (Q96D96 1-273): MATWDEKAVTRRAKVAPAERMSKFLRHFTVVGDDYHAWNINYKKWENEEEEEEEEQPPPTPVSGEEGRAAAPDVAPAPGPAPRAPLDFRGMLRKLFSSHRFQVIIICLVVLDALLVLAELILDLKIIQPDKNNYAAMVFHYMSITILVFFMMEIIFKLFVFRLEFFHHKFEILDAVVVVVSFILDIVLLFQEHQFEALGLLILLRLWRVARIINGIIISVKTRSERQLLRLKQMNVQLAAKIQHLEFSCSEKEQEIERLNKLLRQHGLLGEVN
Summary of the method: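 WT channel in inside-out oocyte patches, symmetric pH 6.0, 22 ± 1°C. Holding −40 mV, depolarization to +120 mV; relative depolarization time td/(tr + td) of 0.1, 0.2, 0.3 or 0.5. 50 µM perfused into bath, then washed out. End-pulse current normalized. Decay fitted double-exponentially (τfast, τslow, weights, c∞); recovery fitted single-exponentially. n = 7, 7, 5, 8 per RDT; SEM.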

Hv1 WT [2] = target: T1, Hv1 WT; assay: Inside-out patch, pulsed application of inhibitor to the closed channel; format: cell-based; conditions: 100 µM pulses, membrane held at 0 mV or −80 mV
Summary of the method: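 WT channel, inside-out oocyte patches, pH 6.0. Test compound (100 µM) applied in 3 s pulses while the membrane was held closed at −40 mV, or at 0 mV or −80 mV. Current read after each pulse with a step to +120 mV. Control pulses of a reference Hv1 inhibitor given first to confirm complete washout between depolarizations.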

Hv1 WT [3] = target: T1, Hv1 WT; conditions: 200 µM; ref Hong et al. (2013); cited from earlier work
Hv1 = conditions: full set of concentration points; ref Zhao et al., 2021; cited from earlier work

Compound: Nc1nc2ccccc2[nH]1 [ABI, 2-aminobenzimidazole, reference compound]
extent and kinetics of proton current inhibition compared with 2GBI (Hv1 WT [1]; 50 μM, same conditions as 2GBI): inhibited the proton current to a smaller extent but with similar kinetics

Compound: N=C(N)Nc1nc2ccccc2[nH]1 [2GBI, 2-guanidinobenzimidazole, reference compound]
inhibition when transiently perfused on closed channel (Hv1 WT [2]): failed to produce any inhibition
return of current to original level upon washout (Hv1 WT [1]; after 50 μM, washout): a few seconds
inhibition at 50 µM (Hv1 WT [1]; read-out: stable inhibited current level (of the original current)): ~50%
G-V shift (Hv1 WT [3]): lack of G-V shift

Compound: Cc1[nH]c(N)nc1CCC(O)c1cc(F)cc(F)c1 (stereo not shown) [HIFOH, 3-(2-amino-5-methyl-1H-imidazol-4-yl)-1-(3,5-difluorophenyl)propan-1-ol]
inhibition kinetics: fast and slow components (Hv1 WT [1]; 50 μM): did not have a significant slow component

Second part, led by results:

inhibition kinetics: fast and slow components (Hv1 WT [1]; 50 μM): with fast and slow components
Compound: Cc1[nH]c(N)nc1CNC(=O)c1cc(F)cc(F)c1 [HIFNH, N-[(2-amino-5-methyl-1H-imidazol-4-yl)methyl]-3,5-difluorobenzamide]

inhibition kinetics: fast and slow components (Hv1 WT [1]; 50 μM): with fast and slow components
Compound: Cc1[nH]c(N)nc1/C=C/C(=O)c1cc(F)cc(F)c1 [HIFEN, (2E)-3-(2-amino-5-methyl-1H-imidazol-4-yl)-1-(3,5-difluorophenyl)prop-2-en-1-one]
Hill coefficient (Hv1): 1.50 ± 0.11

inhibition kinetics: fast and slow components (Hv1 WT [1]; 50 μM): with fast and slow components
Compound: Cc1[nH]c(N)nc1CCC(=O)c1ccccc1 [HIFNF, 3-(2-amino-5-methyl-1H-imidazol-4-yl)-1-phenyl-propan-1-one]

— PMC8263925 (The Journal of General Physiology, 2021)
